Columns and labels:
[1] = macrocyclic analog of crizotinib; cited from earlier work
[2] = test system: RAW 264.7 murine macrophage‐like cells; test: EZ-Cytox cell viability assay with RSL3 co-treatment; type: cell-based; conditions: RSL3 1 µM + DMSO, 24 h, EZ-Cytox (WST), n = 3
Procedure, shortened: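 RAW 264.7 murine macrophage-like cells were co-treated for 24 h with RSL3 (1 µM) plus test compound. The screen used 10 µM, and dose-response used 0.3–20 µM on a log scale. Viability was read by EZ-Cytox and normalized to DMSO. Mean ± SD, n = 3.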

HeLa cells = test: Lipid peroxidation, fluorescence imaging with BODIPY 665/676; type: cell-based, human; conditions: RSL3 1 µM, 3 h, BODIPY 665/676 imaging
Procedure, shortened: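 HeLa cells were treated for 3 h with DMSO, test compound (40 µM), RSL3 (1 µM) or both. They were then stained for 0.5 h with Hoechst 33342 (2 µg/ml) and BODIPY 665/676 (5 µM). Cells were imaged by fluorescence, and BODIPY intensity was quantified relative to DMSO-treated cells. Mean ± SD, n = 21; one-way ANOVA.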

RAW 264.7 cells [3] = test: Lipid peroxidation, flow cytometry with BODIPY 665/676; type: cell-based, murine; conditions: RSL3 1 µM, 4 h, BODIPY 665/676 flow cytometry
Procedure, shortened: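 RAW 264.7 cells were treated for 4 h with DMSO, RSL3 (1 µM) or test compound plus RSL3. They were then stained with BODIPY 665/676 for 0.5 h. Mean fluorescence intensity was read by flow cytometry. Mean ± SD, n = 3; one-way ANOVA.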

RAW 264.7 cells [4] = conditions: read-out: EC50 (ferroptosis inhibition); in RAW 264.7 cells; cited from earlier work

## C[C@H]1Oc2cc(cnc2N)-c2c(nn(C)c2C#N)CN(C)C(=O)c2ccc(F)cc21 [lorlatinib]
[1]
  Potency increase through macrocyclization: ~80 fold

## COC(=O)c1ccc([C@H]2c3[nH]c4ccccc4c3C[C@H](C(=O)OC)N2C(=O)CCl)cc1 [RSL3, RAS‐selective lethal 3]
[2]
  Cell viability with RSL3 alone: 18%
HeLa cells
  Lipid peroxide level (imaging), RSL3 alone: markedly increased lipid peroxide levels
RAW 264.7 cells [3]
  Lipid peroxide level (flow cytometry), RSL3 alone: markedly increased lipid peroxide levels

## CCOC(=O)c1ccc(NC2CCCCC2)c(N)c1 [ferrostatin‐1]
RAW 264.7 cells [4]
  EC50: 40 ± 4 nM

Source: PMC12707352 (Angewandte Chemie (International Ed. in English), 2025)
